Only some compounds are listed: those with a hit (about 0.77% of all), similar ones and a draw of the others.
hIAP block = human IAP inhibitors, primary screen, biochemical, luminescence, uHTS; purified IAP, CDP-Star luminescence, 30 min; inhibition, % at 10 µM; 330,000 compounds, 0.12% hits; AID 2544, 2010;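 active = inhibition reaching a set limit with compound at 10 µM in the primary screen, cut at about 35% in these data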
Target sequence (P09923 whole entry, looked up): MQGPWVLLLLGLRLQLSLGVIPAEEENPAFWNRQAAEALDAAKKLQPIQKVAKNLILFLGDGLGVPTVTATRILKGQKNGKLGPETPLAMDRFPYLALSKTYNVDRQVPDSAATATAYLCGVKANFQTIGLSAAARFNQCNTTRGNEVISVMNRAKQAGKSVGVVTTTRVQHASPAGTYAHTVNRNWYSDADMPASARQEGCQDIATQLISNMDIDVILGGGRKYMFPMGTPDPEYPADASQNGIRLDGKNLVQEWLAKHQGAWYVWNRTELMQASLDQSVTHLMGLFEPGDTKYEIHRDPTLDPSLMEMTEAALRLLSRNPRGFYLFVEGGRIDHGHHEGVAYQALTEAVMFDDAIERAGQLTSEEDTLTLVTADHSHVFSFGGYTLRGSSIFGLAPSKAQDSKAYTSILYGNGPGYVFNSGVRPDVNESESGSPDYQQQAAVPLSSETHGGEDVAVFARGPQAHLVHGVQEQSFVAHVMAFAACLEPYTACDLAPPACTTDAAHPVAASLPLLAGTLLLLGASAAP
mIAP block = inhibitors of mouse IAP, primary screen, biochemical, luminescence, uHTS | intestinal alkaline phosphatase [Mus musculus] | purified mouse IAP, CDP-Star luminescence, 30 min | inhibition, % at 10 µM | 330,000 compounds, 0.2% hits;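 active = inhibition of at least 40% at 10 µM in the primary screen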
mIAP activ = activators of mouse IAP, primary screen, biochemical, luminescence, uHTS. muIAP, CDP-Star luminescence, 30 min; stronger effect = higher value; 1 = vehicle-only enzyme signal, 0 = enzyme-free wells. 330,000 compounds, 0.24% hits. activation factor at 10 µM. intestinal alkaline phosphatase [Mus musculus]. AID 2805, 2010;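 active = activation factor of at least 2 at 20 µM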
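also added = chemiluminescent substrate CDP-Star | test system = mouse IAP enzyme | signal = chemiluminescence readout | compound = DMSO-dissolved test compounds | incubation = 30 min at room temperature | benchmarks = DMSO wells, no-enzyme wells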
bIAP inh = bovine intestinal alkaline phosphatase inhibitors, primary screen, selectivity assay for TNAP inhibitor project, biochemical, bovine IAP, CDP-star luminescence; 190,000 tested, under 10 active; inhibition, % at 20 µM; purified bovine IAP, 30 min; AID 1019, 2008;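 active = over 50% inhibition of intestinal alkaline phosphatase at 20 µM in the single-dose screen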
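Incubation: 30 min reaction at room temperature / Material: purified bovine intestinal alkaline phosphatase (IAP) enzyme / Input: enzyme at 1/65,000,000 dilution / Dosing: 20 µM single dose / Signal: CDP-star luminescence signal / Reagent: CDP-star chemiluminescent phosphatase substrate, 30 µM final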
bIAP activator = bovine intestinal alkaline phosphatase activators, primary screen, biochemical, bovine IAP, CDP-star luminescence; AID 1016, 2008; activation factor at 20 µM; 200,000 compounds, 0.17% hits; purified bovine IAP, 30 min; stronger effect = higher value; fold of DMSO-control signal, blank-subtracted;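 active = activation factor of 2 or more at 20 µM, a signal rise over negative controls twice the positive control's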
hIAP act = human IAP activators, primary screen, biochemical, luminescence, uHTS. Intestinal-type alkaline phosphatase (Homo sapiens), P09923. purified human IAP, CDP-Star luminescence, 30 min; stronger effect = higher value; 1 = vehicle-only enzyme, 0 = enzyme-free background. activation factor at 10 µM. 330,000 compounds, 0.16% hits. AID 2524, 2010;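 active = activation factor of the enzyme at least 2-fold when tested at 20 µM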
hIAP act confirm = human IAP activators, confirmation, biochemical, luminescence, single concentration, uHTS hits. 880 compounds, 10% hits. activation (%Activity, negative = activation), % at 8.3 µM. AID 434926, 2010. shares compounds with hIAP act. purified IAP, CDP-Star luminescence, 30 min; stronger effect = lower value;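 active = at least twofold enzyme activation in any of six single-dose repeats, which the averaged readout prints as negative percent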
Hits are given with their value.

What do the screens show for `Cn1c(C(=O)N2CCCC(C(=O)NCc3cccs3)C2)cc2sccc21` (centres undefined)?
hIAP block: 37.8; mIAP block: inactive; mIAP activ: inactive; bIAP inh: inactive; bIAP activator: inactive; hIAP act: inactive; hIAP act confirm: inactive

Results for Fc1cc(NC(=S)NCc2ccc(CNC(=S)Nc3ccc(Cl)c(F)c3)cc2)ccc1Cl ?
hIAP block: inactive; mIAP block: inactive; mIAP activ: 2.1; hIAP act: inactive

Results for NS(=O)(=O)c1ccc(-c2ccc(/C=C3\C(=O)Nc4ccccc43)o2)cc1 ?
hIAP block: inactive; mIAP block: inactive; mIAP activ: inactive; hIAP act: inactive

Results for O=c1oc(-c2ccc(O)c(O)c2)cc2cc(O)cc(O)c12 ?
hIAP block: 69.2; mIAP block: inactive; mIAP activ: inactive; hIAP act: inactive; hIAP act confirm: inactive

Results for Cc1cc(C)c(C)c(C(=O)CSc2nnc(-c3ccc4[nH]c(C)c(C)c4c3)o2)c1C ?
hIAP block: inactive; mIAP block: inactive; mIAP activ: inactive; bIAP inh: inactive; bIAP activator: inactive; hIAP act: inactive

How did C=CCOc1ccc(C2=NOC(C(=O)Nc3ccc4c(c3)OCCO4)C2)cc1 (centres undefined) do in these assays?
hIAP block: inactive; mIAP block: inactive; mIAP activ: inactive; hIAP act: inactive

How did C[C@@H](C(=O)Nc1ccc2ccccc2c1)[C@@H]1C[C@@]1(C)[C@@H](NC(=O)OCc1ccccc1)c1ccccc1 do in these assays?
hIAP block: inactive; mIAP block: inactive; mIAP activ: 2; hIAP act: inactive

Results for CCOc1ccc2oc(C(=O)NNC(=O)c3ccccc3O)c(C)c2c1 ?
hIAP block: inactive; mIAP block: inactive; mIAP activ: inactive; hIAP act: 2.4; hIAP act confirm: inactive

Results for CSCc1nc2sc(C(=O)Nc3nc(C)cs3)c(C)c2c(=O)[nH]1 ?
hIAP block: inactive; mIAP block: 41.5; mIAP activ: inactive; bIAP inh: inactive; bIAP activator: inactive; hIAP act: inactive

What do the screens show for `O=C(C1CCN(C2CC(=O)N(c3cccc(Cl)c3)C2=O)CC1)N1CCCC1` (centres undefined)?
hIAP block: inactive; mIAP block: inactive; mIAP activ: inactive; bIAP inh: inactive; bIAP activator: inactive; hIAP act: 2.94; hIAP act confirm: inactive

What do the screens show for `O=c1c(OC2OC(CO)C(O)C(O)C2O)c(-c2ccc(O)c(O)c2)oc2cc(O)cc(O)c12` (centres undefined)?
hIAP block: 55.8; mIAP block: inactive; mIAP activ: inactive; bIAP inh: inactive; bIAP activator: inactive; hIAP act: inactive; hIAP act confirm: inactive

What do the screens show for `O=C(N/N=C/c1ccc(Cl)cc1)Nc1ccccc1`?
hIAP block: inactive; mIAP block: inactive; mIAP activ: inactive; bIAP inh: inactive; bIAP activator: inactive; hIAP act: inactive

Results for CCn1cc(C(=O)NCCCOC)c(=O)c2cc(S(=O)(=O)N3CCCC3)ccc21 ?
hIAP block: 39; mIAP block: inactive; mIAP activ: inactive; hIAP act: inactive; hIAP act confirm: inactive

How did O=C(NNC(=S)NC(=O)c1ccccc1)c1cccnc1 do in these assays?
hIAP block: inactive; mIAP block: inactive; mIAP activ: inactive; hIAP act: 2.48; hIAP act confirm: -320.1

What do the screens show for `Cn1c(O)c(C2=c3ccccc3=NC2=O)[nH]c1=S`?
hIAP block: inactive; mIAP block: inactive; mIAP activ: inactive; bIAP inh: inactive; bIAP activator: inactive; hIAP act: inactive

How did COC(=O)c1ccc(NC(=O)Nc2ccc(OC)c(OC)c2)cc1 do in these assays?
hIAP block: inactive; mIAP block: inactive; mIAP activ: inactive; bIAP inh: inactive; bIAP activator: inactive; hIAP act: inactive

How did Cc1cc(C)cc(NC(=S)NC2CC3CCCC(C2)N3CC(C)C)c1 (centres undefined) do in these assays?
hIAP block: inactive; mIAP block: inactive; mIAP activ: inactive; bIAP inh: inactive; bIAP activator: inactive; hIAP act: inactive

What do the screens show for `CCn1c2ccccc2c2cc(/C=N/n3cn[nH]c3=S)ccc21`?
hIAP block: inactive; mIAP block: inactive; mIAP activ: inactive; bIAP inh: inactive; bIAP activator: inactive; hIAP act: inactive

How did COc1ccc(C)cc1NC(=S)NNC(=O)c1ccccc1Cl do in these assays?
hIAP block: inactive; mIAP block: inactive; mIAP activ: inactive; bIAP inh: inactive; bIAP activator: inactive; hIAP act: 2.1; hIAP act confirm: inactive

Results for O=C(N/N=C/c1cccnc1)c1ccc2c(c1)OCCO2 ?
hIAP block: inactive; mIAP block: inactive; mIAP activ: inactive; bIAP inh: inactive; bIAP activator: inactive; hIAP act: inactive

Results for Cc1ccc(C)c(N2CCN(C(=O)CCC(=O)Nc3nnc(C(F)(F)F)s3)CC2)c1 ?
hIAP block: inactive; mIAP block: inactive; mIAP activ: inactive; hIAP act: inactive

How did O=c1c(O[C@@H]2O[C@H](CO)C(O)C2O)c(-c2ccc(O)c(O)c2)oc2cc(O)cc(O)c12 (some centres undefined) do in these assays?
hIAP block: 59.1; mIAP block: inactive; mIAP activ: inactive; hIAP act: inactive; hIAP act confirm: inactive

How did Cc1ccc(S(=O)(=O)N2CCN(C(=O)CCn3cncn3)CC2)cc1C do in these assays?
hIAP block: inactive; mIAP block: inactive; mIAP activ: inactive; hIAP act: inactive

Results for O=C1CN(c2ccc(Cl)cc2)C2(CCCCC2)S1 ?
hIAP block: inactive; mIAP block: inactive; mIAP activ: inactive; bIAP inh: inactive; bIAP activator: inactive; hIAP act: inactive

Results for O=C(NNC1=NCCC1)c1ccc(Br)cc1 ?
hIAP block: inactive; mIAP block: inactive; mIAP activ: inactive; bIAP inh: inactive; bIAP activator: inactive; hIAP act: 2.61; hIAP act confirm: inactive

What do the screens show for `COc1cccc(NC(=O)C2CCN(S(=O)(=O)c3ccc4c(c3)CC(C)N4C(C)=O)CC2)c1` (centres undefined)?
hIAP block: inactive; mIAP block: inactive; mIAP activ: inactive; hIAP act: inactive

What do the screens show for `CC1(c2ccc(OC(F)F)cc2)NC(=O)N(CC(=O)Nc2cccc(F)c2)C1=O` (centres undefined)?
hIAP block: inactive; mIAP block: inactive; mIAP activ: inactive; hIAP act: inactive

What do the screens show for `CCOC(=O)C1=CN(Cc2ccco2)S(=O)(=O)N(CC)C1c1ccc(F)c(Cl)c1` (centres undefined)?
mIAP block: inactive; mIAP activ: inactive

High-throughput results (PubChem BioAssay)
